Series [1] deals with T1, Tyrosine-protein phosphatase non-receptor type 1 (Homo sapiens) (UniProt P18031).
T1 sequence (whole entry): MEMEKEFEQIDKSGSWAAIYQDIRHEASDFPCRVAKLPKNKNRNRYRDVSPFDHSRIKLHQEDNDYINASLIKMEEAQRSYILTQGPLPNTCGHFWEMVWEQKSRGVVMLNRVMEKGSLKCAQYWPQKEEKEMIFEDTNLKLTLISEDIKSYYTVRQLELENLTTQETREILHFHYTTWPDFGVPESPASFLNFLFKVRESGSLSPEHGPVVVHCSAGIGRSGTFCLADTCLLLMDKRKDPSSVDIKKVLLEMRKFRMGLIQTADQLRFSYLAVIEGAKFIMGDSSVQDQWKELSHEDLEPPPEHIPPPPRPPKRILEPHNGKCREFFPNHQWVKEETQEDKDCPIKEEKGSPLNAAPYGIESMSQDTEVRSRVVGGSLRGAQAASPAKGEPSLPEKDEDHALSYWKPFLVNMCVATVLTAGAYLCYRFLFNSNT
As to the kind of experiment: (§1) Inhibition of PTP1B (1 to 298 residues) (unknown origin) using DifMUP as substrate preincubated for 30 mins followed by substrate addition and measured after 30 mins by fluorescence assay. The method in brief:
(§2)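 PTP1B catalytic domain (aa 1–298, 5 nM final) preincubated with compound (diluted in DMSO) 30 min at RT in the dark. DifMUP (30 μM final) added, 30 min at RT. Stopped with H2O2 (0.5% final), 30 min RT. Fluorescence read at Ex 360/Em 450 nm. Buffer: 50 mM citrate pH 6.0, 100 mM NaCl, 1 mM EDTA, 0.1 mM DTT, 0.01% Brij35.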

Series [2] is described as follows: Effect on fluorescence read out during PTP1B enzymatic reaction compound treated post enzyme-substrate reaction and susequent H2O2-mediated enzyme deactivation. The method in brief:
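Read-out counter assay. PTP1B (aa 1–298) turned over DifMUP first, then the enzyme was deactivated with H2O2 and compound added. A drop in fluorescence (Ex 360/Em 450 nm) marks interference with the read-out. Concentration–response format.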

Series [3] deals with T2, Tyrosine-protein phosphatase non-receptor type 1 (Homo sapiens, UniProt P18031).
T2 sequence (P18031 whole entry): T1 sequence (whole entry)
The description is as §1. The gist of the method: as §2

Series [4] is described as follows: Self-aggregating behavior of compound at 32 to 500 uM by 1D-1H NMR method. It counts as physicochemical. The gist of the method: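 Self-association check by 1D 1H NMR. Dilution series from 500 to 32 μM compound in 5 mM TRIS pH 7.4, 50 mM NaCl, 5% DMSO-d6. Concentration-dependent shifts of aromatic resonances were monitored.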
Series [5] addresses T2, Tyrosine-protein phosphatase non-receptor type 1. The experiment in a line: Competitive inhibition of PTP1B (1 to 298 residues) (unknown origin) using 60 uM DifMUP as substrate preincubated for 30 mins followed by substrate addition and measured after 30 mins by fluorescence assay. The method in brief: (§3)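 PTP1B aa 1–298 (5 nM final) preincubated with compound 30 min at RT in the dark, then DifMUP added, 30 min at RT. Stopped with 0.5% final H2O2, 30 min. Fluorescence read at Ex 360/Em 450 nm. Buffer: citrate pH 6.0, NaCl, EDTA, DTT, Brij35.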

A short description of series [6]: Intrinsic redox activity of compound after 60 mins in presence of resazurin/DTT.
The target in series [7] is T2, Tyrosine-protein phosphatase non-receptor type 1. As to the kind of experiment: Competitive inhibition of PTP1B (1 to 298 residues) (unknown origin) using 30 uM DifMUP as substrate preincubated for 30 mins followed by substrate addition and measured after 30 mins by fluorescence assay. The gist of the method:
as §2

Series [8] has as its target T1, Tyrosine-protein phosphatase non-receptor type 1 (Homo sapiens). As to the kind of experiment: Reversible inhibition of PTP1B (1 to 298 residues) (unknown origin) using 10 fold excess DifMUP as substrate preincubated for 30 mins followed by substrate addition and measured after 30 mins by fluorescence assay.
Series [9] has as its target T2, Tyrosine-protein phosphatase non-receptor type 1. The experiment in a line: Competitive inhibition of PTP1B (1 to 298 residues) (unknown origin) using 15 uM DifMUP as substrate preincubated for 30 mins followed by substrate addition and measured after 30 mins by fluorescence assay. The method in brief: as §3

pIC50: −log10 of the molar value. Calls of active or inactive are those of the source. The rule behind the calls is not given here.

Consider `Cc1c(C)c2c(c(C)c1OC(=O)CCC(=O)O)CCC(C)(C)O2`, for which the inhibition result in series [1] was “inactive”.

As to `Cc1c(C)c2c(c(C)c1O)CC[C@@](C)(CCC[C@H](C)CCC[C@H](C)CCCC(C)C)O2`, in series [1], the inhibition result is “inactive”.

Take `COc1cc2c(cc1OC)-c1cc3ccc(OC)c(OC)c3c[n+]1CC2` [PALMITINE]: in [2], the result was Active. Besides, the pIC50 in [3] is 3.63.

For the molecule `COc1ccc2cc3[n+](cc2c1OC)CCc1cc2c(cc1-3)OCO2` [BERBERINE], the result in [4] was Active. For the same molecule, the result in [2] was Active. The same molecule gave a pIC50 in series [3] of 4.17.

Regarding `Cc1c(C)c2c(c(C)c1OC(=O)CCC(=O)O)CC[C@@](C)(CCC[C@H](C)CCC[C@H](C)CCCC(C)C)O2` [(+)-ALPHA-TOCOPHERYL SUCCINATE], the pIC50 in series [5] is 4.34; in [7] it was 4.41; in [3], 4.70; in [9], 4.60. In addition, the result in series [6] and in [2] was inactive. Besides, in series [8], the inhibition result was “Active”.

For the molecule `CN(C)c1ccc2nc3ccc(=[N+](C)C)cc-3sc2c1`, the inhibition result in [1] was “Active”.

With `O=C(O)C(=O)Nc1sc2c(c1C(=O)O)CCNC2`, the result in [2] was inactive.

With `CC(=O)Oc1c(C)c(C)c2c(c1C)CC[C@@](C)(CCC[C@H](C)CCC[C@H](C)CCCC(C)C)O2`, the inhibition entry in [1] was “inactive”.

As usually defined, the pIC50 is the IC50 on a negative log10 scale, so that one unit is a factor of ten. Lower therefore signals a high IC50.

The values above are taken from ChEMBL document CHEMBL4261523, “PAIN-less identification and evaluation of small molecule inhibitors against protein tyrosine phosphatase 1B” (Medchemcomm, 2017).
